ChEMBL document CHEMBL1128472, “Reversible inhibitors of the gastric (H+/K+)-ATPase. 5. Substituted 2,4-diaminoquinazolines and thienopyrimidines” (J Med Chem, 1995)

Experiments:
[1] = molecular target: Potassium-transporting ATPase (Sus scrofa, UniProt P19156); experiment: Inhibition of K+ stimulated gastric ATPase activity; format: tissue-based, Stomach
Summary of the method: (§1)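 K+-stimulated ATPase activity measured in a lyophilized gastric vesicle preparation at pH 7; enzyme concentration estimated at around 2 nM from 32P-ATP binding.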

[2] = molecular target: T1, Potassium-transporting ATPase (Rattus norvegicus) (UniProt P09626+P18598); experiment: Inhibition of pentagastrin stimulated gastric acid secretion in anesthetized rat 10 uM/kg, on iv administration of the compound.; format: functional, organism-based; conditions: Stomach
Summary of the method: (§2)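 Anaesthetized rat with lumen-perfused stomach; acid secretion induced by pentagastrin; compound given intravenously; inhibition of acid output recorded.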

[3] = test system: Canis familiaris; experiment: % inhibition of Histamine-stimulated gastric acid secretion in Heidenhain pouch dog at 4 uM/kg, on peroral administration of the compound.; format: functional, Canis lupus familiaris, Stomach
Summary of the method: (§3)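 Heidenhain pouch dogs with histamine-stimulated acid secretion; compound given orally as a dry powder in a hard gelatin capsule; inhibition of acid secretion measured.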

[4] = molecular target: T1, Potassium-transporting ATPase (Rattus norvegicus); experiment: Inhibition of pentagastrin stimulated gastric acid secretion in anesthetized rat at 10 uM/kg; format: functional; conditions: Stomach; 10 umol/kg; summary of the method: as §2
[5] = test system: Canis familiaris; experiment: % inhibition of Histamine-stimulated gastric acid secretion in Heidenhain pouch dog 4 uM/kg, on peroral administration of the compound.; format: functional, Canis lupus familiaris, Stomach; summary of the method: as §3
[6] = test system: Canis familiaris; experiment: % inhibition of Histamine-stimulated gastric acid secretion in Heidenhain pouch dog 1 uM/kg, on iv administration of the compound.; format: functional, Canis lupus familiaris, Stomach
[7] = test system: Rattus norvegicus; experiment: Inhibition of pentagastrin stimulated gastric acid secretion in anesthetized rat at 10 uM/kg, on iv administration of the compound.; format: functional, Stomach; summary of the method: as §2
[8] = test system: Canis familiaris; experiment: Histamine-stimulated gastric acid secretion in Heidenhain pouch dog at 1uM/Kg, on iv administration of the compound; format: functional, Canis lupus familiaris, Stomach
[9] = test system: Canis familiaris; experiment: Histamine-stimulated gastric acid secretion in Heidenhain pouch dog at 4uM/Kg, on oral administration of the compound
[10] = test system: Rattus norvegicus; experiment: Inhibition of pentagastrin stimulated gastric acid secretion in anesthetized rat at 10 uM, on iv administration of the compound.; format: functional, Stomach; summary of the method: as §2
[11] = molecular target: Potassium-transporting ATPase (Sus scrofa) (UniProt P18434+P19156); experiment: Inhibition of K+ stimulated gastric ATPase activity at 100 uM; format: tissue-based; conditions: Stomach; summary of the method: as §1
[12] = test system: Rattus norvegicus; experiment: Inhibition of pentagastrin stimulated gastric acid secretion in anesthetized rat on 10 uM/kg, iv administration of the compound.; format: functional, Stomach; summary of the method: as §2
[13] = test system: Rattus norvegicus; experiment: Inhibition of pentagastrin stimulated gastric acid secretion in anesthetized rat on iv administration of the compound.; format: functional; conditions: Stomach; summary of the method: as §2

Potassium-transporting ATPase, sequence (P18434 whole entry): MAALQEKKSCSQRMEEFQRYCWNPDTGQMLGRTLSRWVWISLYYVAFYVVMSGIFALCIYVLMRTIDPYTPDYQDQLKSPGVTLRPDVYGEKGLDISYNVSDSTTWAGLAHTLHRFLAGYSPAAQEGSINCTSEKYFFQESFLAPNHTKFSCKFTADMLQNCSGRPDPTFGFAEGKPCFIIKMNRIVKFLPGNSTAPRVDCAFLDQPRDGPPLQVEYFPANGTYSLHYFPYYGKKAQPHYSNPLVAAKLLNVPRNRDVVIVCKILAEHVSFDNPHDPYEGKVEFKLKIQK
Potassium-transporting ATPase, sequence (P19156 whole entry): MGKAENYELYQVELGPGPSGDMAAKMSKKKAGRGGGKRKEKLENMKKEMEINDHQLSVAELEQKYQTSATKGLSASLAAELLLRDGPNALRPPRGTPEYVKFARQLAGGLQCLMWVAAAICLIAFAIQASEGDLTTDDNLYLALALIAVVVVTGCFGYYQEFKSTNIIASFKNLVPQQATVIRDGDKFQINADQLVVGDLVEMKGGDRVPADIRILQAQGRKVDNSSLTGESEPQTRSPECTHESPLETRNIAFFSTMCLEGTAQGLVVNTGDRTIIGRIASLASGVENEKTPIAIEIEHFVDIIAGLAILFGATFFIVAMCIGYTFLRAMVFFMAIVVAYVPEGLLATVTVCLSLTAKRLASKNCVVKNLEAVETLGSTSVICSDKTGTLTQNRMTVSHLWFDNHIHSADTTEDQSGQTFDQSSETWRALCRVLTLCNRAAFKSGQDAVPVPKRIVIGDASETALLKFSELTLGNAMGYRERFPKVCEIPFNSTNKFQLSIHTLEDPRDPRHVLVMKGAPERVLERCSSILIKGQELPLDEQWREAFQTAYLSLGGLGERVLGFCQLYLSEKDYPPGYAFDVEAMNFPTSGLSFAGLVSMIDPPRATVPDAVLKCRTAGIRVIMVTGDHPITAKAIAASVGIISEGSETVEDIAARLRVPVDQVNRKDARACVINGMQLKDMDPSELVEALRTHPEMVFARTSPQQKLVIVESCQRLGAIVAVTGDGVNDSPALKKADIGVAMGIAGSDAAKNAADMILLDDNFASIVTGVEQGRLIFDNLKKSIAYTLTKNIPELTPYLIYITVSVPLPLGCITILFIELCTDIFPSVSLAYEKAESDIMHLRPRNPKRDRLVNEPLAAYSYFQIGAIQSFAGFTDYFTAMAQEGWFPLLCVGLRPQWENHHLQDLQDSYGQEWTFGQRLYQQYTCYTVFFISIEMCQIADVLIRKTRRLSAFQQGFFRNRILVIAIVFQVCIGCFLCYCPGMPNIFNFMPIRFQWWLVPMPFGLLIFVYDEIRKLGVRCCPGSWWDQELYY

Row | Structure (SMILES) | IC50 [1] | further results
1 | Cc1cc(F)ccc1Nc1nc(N(C)c2ccccc2)c2cc(OCCCN(C)C)ccc2n1 | 1100 nM | –
2 | Cc1cc(F)ccc1Nc1nc(N(C)c2ccccc2)c2cccc(OCCO)c2n1 | 100 nM | –
3 | COc1ccc(N(C)c2nc(Nc3ccccc3C)nc3ccccc23)cc1 | 34 nM | Inhibition [3]: 12%; inhibition [4]: 60%
4 | COc1cccc2c(Nc3ccccc3C)nc(NCCc3ccccc3)nc12 | 3200 nM | –
5 | Cc1ccccc1Nc1nc(N(C)c2ccccc2)c2cccc(OCCCN(C)C)c2n1 | 21 nM | inhibition [2]: 49%; Inhibition [5]: 25%; Inhibition [6]: 18%
6 | Cc1cc(F)ccc1Nc1nc2c(C)cccc2c2c1CCN2c1ccccc1C | 130 nM | –
7 | Cc1cc(F)ccc1Nc1nc(N(C)c2ccccc2)c2cccc(O)c2n1 | 170 nM | –
8 | Cc1cc(F)ccc1Nc1nc(N(C)c2ccccc2)c2sccc2n1 | 34 nM | Inhibition [7]: 49%
9 | COc1ccc(Nc2nc(N(C)c3ccccc3)c3sccc3n2)c(C)c1 | 340 nM | –
10 | COc1cccc2c(N(C)c3ccccc3C)nc(Nc3ccc(F)cc3C)nc12 | 95 nM | –
11 | Cc1ccccc1Nc1nc(N(C)c2ccccc2C)c2ccccc2n1 | 46 nM | inhibition [4]: 90%
12 | CN/C(=N\CCSCc1nc[nH]c1C)NC#N [CIMETIDINE] | – | ED50 [8]: 1.7 µmol/kg; ED50 [9]: 8.5 µmol/kg
13 | Cc1ccccc1Nc1ncnc2ccccc12 | – | Inhibition [10]: 9%; inhibition [11]: 28%
14 | COc1cccc2c(N(C)c3ccccc3)nc(Nc3ccc(F)cc3C)nc12 | 32 nM | inhibition [2]: 94%; Inhibition [5]: 32%; Inhibition [6]: 96%
15 | COc1ccc(N(C)c2nc(Nc3ccccc3C)[n+](C)c3ccccc23)cc1 | 28 nM | –
16 | CCOC(=O)COc1cccc2c(N(C)c3ccccc3)nc(Nc3ccc(F)cc3C)nc12 | 130 nM | Inhibition [12]: 39%
17 | Cc1ccccc1Nc1nc(N(C)c2ccccc2)c2cc(O)ccc2n1 | 24 nM | –
18 | Cc1cc(F)ccc1Nc1nc(N(C)c2ccccc2)c2cc(OCCN(C)C)ccc2n1 | 1300 nM | –

Continued, in another order:

Row | IC50 [1] | Structure (SMILES) | further results
19 | 41 nM | Cc1cc(Cl)ccc1Nc1nc(N(C)c2ccccc2)c2ccccc2n1 | inhibition [2]: 31%
20 | 1390 nM | CCNc1nc(Nc2ccccc2C)c2ccccc2n1 | –
21 | 2000 nM | COc1cccc2c(Nc3ccccc3C)nc(NCc3ccccc3)nc12 | –
22 | 11600 nM | COc1cccc2c(Nc3ccccc3C)ncnc12 | inhibition [4]: 30%
23 | 260 nM | Cc1ccccc1Nc1nc(N(C)c2ccccc2)c2cccc(O)c2n1 | –
24 | 36 nM | Cc1cc(F)ccc1Nc1nc(N(C)c2ccccc2)c2cccc(OCCCN(C)C)c2n1 | inhibition [2]: 68%; Inhibition [5]: 0%
25 | 4600 nM | Cc1ccccc1Nc1nc(NCCO)nc2ccccc12 | inhibition [4]: 21%
26 | 640 nM | CNc1nc(Nc2ccccc2C)c2cccc(OC)c2n1 | inhibition [4]: 19%
27 | 35 nM | Cc1ccccc1Nc1nc(N(C)c2ccccc2)c2cccc(OCCO)c2n1 | inhibition [2]: 93%; Inhibition [5]: 8%; Inhibition [6]: 73%
28 | 1320 nM | Cc1ccccc1Nc1nc(N)nc2ccccc12 | ED50 [13]: 48 µmol/kg
29 | 130 nM | Cc1cc(F)ccc1Nc1nc(N(C)c2ccccc2)c2ccsc2n1 | –
30 | 510 nM | Cc1ccccc1Nc1nc(NCc2ccccc2)nc2ccccc12 | –
31 | 140 nM | Cc1cc(F)ccc1Nc1nc(N(C)c2ccccc2)c2cccc(F)c2n1 | –
32 | 1900 nM | COc1cccc2c(Nc3ccccc3C)nc(NCc3ccco3)nc12 | –
33 | 250 nM | COc1ccc2nc(Nc3ccc(F)cc3C)nc(N(C)c3ccccc3)c2c1 | Inhibition [12]: 27%
34 | 3800 nM | COc1cccc2c(Nc3ccccc3C)nc(NCc3nccs3)nc12 | inhibition [4]: 33%
35 | 510 nM | Cc1ccccc1Nc1nc(N(C)c2ccccc2)c2ccsc2n1 | –
